The text below walks through data of ChEMBL document CHEMBL1156201, “2-MeS-beta,gamma-CCl2-ATP is a potent agent for reducing intraocular pressure” (J Med Chem, 2010).

By pKa is commonly meant the negative logarithm of the acid dissociation constant. Broadly, the EC50 is the midpoint of the concentration-response curve. The half-life is the time in which the quantity being followed falls by half.

Series [1] relates to Serum. Put plainly: Half life in human serum. Type of series: ADME, cell-free. In short, it runs like this:
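Serum came from healthy volunteers' blood, held 12 h at 4 °C, centrifuged and stored at −80 °C. Nucleotide (4.5 μL of 40 mM stock) was incubated with 180 μL serum plus 540 μL RPMI-1640 at 37 °C for up to 24 h, sampled at 0.5–12 h intervals. Samples were heat-stopped at 80 °C, cleaned up by extraction and anion-exchange, then analysed by HPLC. Hydrolysis rate came from peak-area change over time.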

Series [2] is described as follows: Chemical stability assessed as enzymatic stability at 100 uM after 20 mins in presence of human NTPDase1. Type of series: physicochemical. In short, it runs like this: (§1)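 Crude extracts of COS-7 cells transiently transfected with the NTPDase. Extract preincubated 3 min at 37 °C in Tris-Ringer buffer, pH 7.4. Substrate added at 100 μM final; reaction stopped at 20 min with malachite green. Released Pi read at 630 nm. Activity of untransfected-cell extract subtracted.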

For series [3], the species on record is Oryctolagus cuniculus. As to the kind of experiment: Antihypertensive activity in New Zealand rabbit assessed as reduction in intraocular pressure at 100 uM after 8 hrs relative to control. The class given is functional. An outline of the steps:
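Male New Zealand white rabbits (2.5 ± 0.5 kg). 100 μM, 10 μL applied unilaterally to the cornea; contralateral eye got the same volume of saline (0.9% NaCl). IOP read by rebound tonometer without anesthetic, twice before dosing, then followed up to 8 h. Blinded design. Mean ± SEM of 8–10 independent experiments.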

Series [4] is described as follows: Chemical stability assessed as enzymatic stability at 100 uM after 20 mins in presence of human NPP3. Type of series: physicochemical. An outline of the steps: (§2)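 Human NPP1 or NPP3 extract was preincubated 3 min at 37 °C in 1 mM CaCl2, 140 mM NaCl, 5 mM KCl, 50 mM Tris pH 8.5. Nucleotide was added at 100 μM final. After 20 min the reaction was quenched into ice-cold 1 M perchloric acid and neutralised with KOH. Degradation was read by reverse-phase HPLC (TBA/EDTA/phosphate, pH 7.0).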

Series [5] in a line: Association constant pKa of the compound. The class given is physicochemical.
Series [6] can be described thus: Chemical stability assessed as enzymatic stability at 100 uM after 20 mins in presence of human NTPDase3. The class given is physicochemical. An outline of the steps:
as §1

The target of series [7] is P2Y purinoceptor 1 (Meleagris gallopavo, UniProt P49652). Put plainly: Agonist activity at turkey P2Y1 receptor expressed in human […] receptor assessed as induction of intracellular calcium mobilization. Type of series: functional, cell-based. On the technique in general: Calcium flux is commonly read through the fluorescence of an indicator in the cells.
The nature of series [8]: Chemical stability assessed as enzymatic stability at 100 uM after 20 mins in presence of human NTPDase2. Type of series: physicochemical. An outline of the steps: as §1
Series [9] can be described thus: Chemical stability assessed as enzymatic stability at 100 uM after 20 mins in presence of human NTPDase8. The class given is physicochemical. An outline of the steps:
as §1

Series [10] can be described thus: Chemical stability assessed as enzymatic stability at 100 uM after 20 mins in presence of human NPP1. Type of series: physicochemical. In short, it runs like this:
as §2

The species named for series [11] is Oryctolagus cuniculus. As to the kind of experiment: Antihypertensive activity in New Zealand rabbit assessed as reduction in intraocular pressure at 1 nM to 100 uM after 8 hrs relative to control. The class given is functional, Eye. In short, it runs like this: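 Male New Zealand white rabbits (2.5 ± 0.5 kg). 10 μL of 1 nM–100 μM solution instilled unilaterally on the cornea; contralateral eye got saline (0.9% NaCl, vehicle). IOP read by rebound tonometer without anesthetic, twice before dosing. Maximal response at each dose was plotted against concentration and fitted for pD2; EC50 taken as antilog of −pD2. One dose per animal per day, washout ≥2 days. Experimenter blinded.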

Series [12] in a line: Chemical stability assessed as half life of hydrolysis at pH 1.4. The conditions noted are these: buffer. Type of series: physicochemical. In short, it runs like this: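 Analogue (1.5 mg) in 0.2 M HCl/KCl buffer (0.8 mL), adjusted to pH 1.4, held at 37 °C for 1–31 days. Sampled at 1–24 h intervals and analysed by reverse-phase HPLC. Half-life derived from peak integration over time.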

Active and inactive are the calls of the source. The calls are words filed in the database; no cut-off is given here.

P2Y purinoceptor 1, sequence (P49652 whole entry): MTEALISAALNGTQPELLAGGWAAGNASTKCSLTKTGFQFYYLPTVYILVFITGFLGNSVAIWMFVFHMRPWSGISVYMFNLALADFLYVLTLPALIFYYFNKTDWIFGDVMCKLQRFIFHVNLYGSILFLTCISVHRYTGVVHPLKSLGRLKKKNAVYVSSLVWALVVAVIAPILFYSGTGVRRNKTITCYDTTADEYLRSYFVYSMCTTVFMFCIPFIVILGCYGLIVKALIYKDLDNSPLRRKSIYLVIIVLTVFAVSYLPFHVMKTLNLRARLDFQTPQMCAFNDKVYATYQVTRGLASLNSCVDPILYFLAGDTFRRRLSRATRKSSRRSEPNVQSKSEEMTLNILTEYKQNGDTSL

Take `CSc1nc(N)c2ncn([C@@H]3O[C@H](COP(=O)(O)OP(=O)(O)C(F)(F)P(=O)(O)O)[C@@H](O)[C@H]3O)c2n1`: the t1/2 in [1] came to 12.4 h. The Activity in [2] is listed as 2.6%; in series [4], 0.5%; in series [6] it was 2.6%; in series [8] it was 1.1%; in [9] it was 5.2%; in series [10] it was 6.2%. For the same compound, the outcome in [3] (Eye) was inactive. The same compound showed a pKa in [5] of 7. In addition, the EC50 in series [7] (read-out: EC50) stood at 0.76 µM.

As for `CSc1nc(N)c2ncn([C@@H]3O[C@H](COP(=O)(O)OP(=O)(O)C(Cl)(Cl)P(=O)(O)O)[C@@H](O)[C@H]3O)c2n1`, the Activity in series [2] turned out to be 0.5%; in series [3], 32%; in series [4], 1.9%; in [8] it was 0.5%; in series [10], 5.8%. The same compound had a pKa in series [5] of 7. In addition, in [7] (read-out: EC50), the EC50 worked out at 9.54 µM.

With `CSc1nc(N)c2ncn([C@@H]3O[C@H](COP(=O)(O)C(Cl)(Cl)P(=O)(O)O)[C@@H](O)[C@H]3O)c2n1`, the result in [3] (Eye) was Active. The Activity in series [4] was found to be 1.8%; in [8] it was 1.7%; in [10], 3.3%. The pKa in series [5] was found to be 7. Besides, the EC50 in [7] (read-out: EC50) was determined as 3.1 µM. Further, in series [11], the pD2 is 4.5.

Regarding `CSc1nc(N)c2ncn([C@@H]3O[C@H](COP(=O)(O)C(F)(F)P(=O)(O)O)[C@@H](O)[C@H]3O)c2n1`, the Activity in [2] was 1.3%; in series [8], 2.4%; in series [9], 0.1%; in series [10], 3.9%. Further, the outcome in series [3] (Eye) was Active. For the same compound, in series [5], the pKa was determined as 7. The EC50 in [7] (read-out: EC50) is 0.98 µM. Further, the pD2 in series [11] is 5.1.

Consider `BP(=O)(OC[C@H]1O[C@@H](n2cnc3c(N)ncnc32)[C@H](O)[C@@H]1O)OP(=O)(O)CP(=O)(O)O` (stereo not given in full), for which the half-life in [12] was 19 h. Besides, the pKa in series [5] was 8.4.

As for `BP(=O)(OC[C@H]1O[C@@H](n2cnc3c(N)nc(SC)nc32)[C@H](O)[C@@H]1O)OP(=O)(O)CP(=O)(O)O` (stereo not given in full), the half-life in series [12] was 14.5 h. Besides, in [5], the pKa stood at 8.4.

Regarding `CSc1nc(N)c2ncn([C@@H]3O[C@H](COP(=O)(O)OP(=O)(O)CP(=O)(O)O)[C@@H](O)[C@H]3O)c2n1`, the t1/2 in [12] was 65 h. For the same compound, in [3], the Activity was 32%. Further, the pD2 in [11] was found to be 4.5.

Take `BP(=O)(OC[C@H]1O[C@@H](n2cnc3c(N)nc(SC)nc32)[C@H](O)[C@@H]1O)OP(=O)(O)C(F)(F)P(=O)(O)O` (stereo in doubt; 10A): the Activity in series [2] turned out to be 1%; in [4] it was 10%; in series [6] it was 4.4%; in series [8], 1.8%; in series [9] it was 1.7%; in series [10], 4%. The compound also returned a pKa in series [5] of 7. Further, the EC50 result in [7] is on record as “Not Active”.

On to `BP(=O)(OC[C@H]1O[C@@H](n2cnc3c(N)nc(SC)nc32)[C@H](O)[C@@H]1O)OP(=O)(O)C(F)(F)P(=O)(O)O` (stereo in doubt; 10B), for which the Activity in series [2] came to 0.4%; in series [4] it was 3.2%; in [8] it was 0.9%; in [10], 3.4%. The EC50 in [7] (read-out: EC50) is 2.13 µM.

Turning to `BP(=O)(OC[C@H]1O[C@@H](n2cnc3c(N)ncnc32)[C@H](O)[C@@H]1O)OP(=O)(O)C(Cl)(Cl)P(=O)(O)O` (stereo in doubt; 11A) [listing 1 of 2 here], the Activity in [2] stood at 5.5%; in series [6], 2.6%; in series [8], 1.3%; in series [9] it was 4.4%; in series [10], 5.3%. The compound further returned a pKa in [5] of 7. In addition, the EC50 result in series [7] was “Not Active”.

Regarding `BP(=O)(OC[C@H]1O[C@@H](n2cnc3c(N)ncnc32)[C@H](O)[C@@H]1O)OP(=O)(O)C(Cl)(Cl)P(=O)(O)O` (stereo in doubt; 11A) [listing 2 of 2 here], in [3] (Eye), the result was inactive.

Take `BP(=O)(OC[C@H]1O[C@@H](n2cnc3c(N)ncnc32)[C@H](O)[C@@H]1O)OP(=O)(O)C(Cl)(Cl)P(=O)(O)O` (stereo in doubt; 11B) [listing 1 of 2 here]: the Activity is given as 3.2% in series [2]; 3.1% in series [6]; 1.4% in series [8]; 4% in [9]; 3.3% in series [10]. The EC50 result in series [7] was “Not Active”.

For `BP(=O)(OC[C@H]1O[C@@H](n2cnc3c(N)ncnc32)[C@H](O)[C@@H]1O)OP(=O)(O)C(Cl)(Cl)P(=O)(O)O` (stereo in doubt; 11B) [listing 2 of 2 here], the outcome in [3] (Eye) was Active.

As to `BP(=O)(OC[C@H]1O[C@@H](n2cnc3c(N)nc(SC)nc32)[C@H](O)[C@@H]1O)OP(=O)(O)C(Cl)(Cl)P(=O)(O)O` (stereo in doubt; 12A) [listing 1 of 2 here], the Activity came out at 0.7% in series [2]; 5% in [4]; 0.3% in [6]; 1.5% in series [8]; 0.7% in [10]. The compound further returned a pKa in [5] of 7. Further, in series [7] (read-out: EC50), the EC50 came out at 0.57 µM.

Consider `BP(=O)(OC[C@H]1O[C@@H](n2cnc3c(N)nc(SC)nc32)[C@H](O)[C@@H]1O)OP(=O)(O)C(Cl)(Cl)P(=O)(O)O` (stereo in doubt; 12A) [listing 2 of 2 here], for which the outcome in [3] (Eye) was Active.

As to `BP(=O)(OC[C@H]1O[C@@H](n2cnc3c(N)nc(SC)nc32)[C@H](O)[C@@H]1O)OP(=O)(O)C(Cl)(Cl)P(=O)(O)O` (stereo in doubt; 12B) [listing 1 of 2 here], the EC50 in [7] (read-out: EC50) came out at 1.2 µM. Further, the Activity is given as 1.8% in series [9] and 4% in [10].

As to `BP(=O)(OC[C@H]1O[C@@H](n2cnc3c(N)nc(SC)nc32)[C@H](O)[C@@H]1O)OP(=O)(O)C(Cl)(Cl)P(=O)(O)O` (stereo in doubt; 12B) [listing 2 of 2 here], in series [3] (Eye), the outcome was Active.

In series [1], `Nc1ncnc2c1ncn2[C@@H]1O[C@H](COP(=O)(O)OP(=O)(O)OP(=O)(O)O)[C@@H](O)[C@H]1O` [ADENOSINE TRIPHOSPHATE] displayed a t1/2 of 4.9 h.
